# Data from article PMC6682128 (ACS Omega, 2019).
# Assay: Cytotoxicity assay
# Format: cell-based
# Conditions: human
# Outline: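 Replicon cells (Huh5-2, Huh7.5-3a or Huh7.5-4a) were seeded at 10^4 per well and grown 24 h in complete DMEM. They were then exposed for three days to serial dilutions of test compound or DMSO solvent. Lysates were assayed for ATP by chemiluminescence, normalised to Bradford total protein. CC50 was obtained by nonlinear regression against log concentration.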
row,Structure (SMILES),CC50 at 3 days [µM]
1,"COC(=O)N[C@H](C(=O)N1CCC[C@H]1C(=O)Nc1ccc(C#CC#Cc2ccc(NC(=O)[C@@H]3CCCN3C(=O)[C@@H](NC(=O)OC)C(C)C)cc2)cc1)C(C)C [1a, Dimethyl((2S,2′S)-((2S,2′S)-(((buta-1,3-diyne-1,4-diylbis(4,1-phenylene))bis(azanediyl))bis(carbonyl))bis(pyrrolidine-2,1-diyl))bis(3-methyl-1-oxobutane-1,2-diyl))dicarbamate]",11
2,"CCCCOC(=O)N[C@H](C(=O)N1CCC[C@H]1C(=O)Nc1ccc(C#CC#Cc2ccc(NC(=O)[C@@H]3CCCN3C(=O)[C@@H](NC(=O)OCCCC)C(C)C)cc2)cc1)C(C)C [1c, Dibutyl((2S,2′S)-((2S,2′S)-(((buta-1,3-diyne-1,4-diylbis(4,1-phenylene))bis(azanediyl))bis(carbonyl))bis(pyrrolidine-2,1-diyl))bis(3-methyl-1-oxobutane-1,2-diyl))dicarbamate]",> 20
3,"CC(C)COC(=O)N[C@H](C(=O)N1CCC[C@H]1C(=O)Nc1ccc(C#CC#Cc2ccc(NC(=O)[C@@H]3CCCN3C(=O)[C@@H](NC(=O)OCC(C)C)C(C)C)cc2)cc1)C(C)C [1d, Diisobutyl((2S,2′S)-((2S,2′S)-(((buta-1,3-diyne-1,4-diylbis(4,1-phenylene))bis(azanediyl))bis(carbonyl))bis(pyrrolidine-2,1-diyl))bis(3-methyl-1-oxobutane-1,2-diyl))dicarbamate]",> 10
4,"CCOC(=O)N[C@@H](CC(C)C)C(=O)N1CCC[C@H]1C(=O)Nc1ccc(C#CC#Cc2ccc(NC(=O)[C@@H]3CCCN3C(=O)[C@H](CC(C)C)NC(=O)OCC)cc2)cc1 [1f, Diethyl((2S,2′S)-((2S,2′S)-(((buta-1,3-diyne-1,4-diylbis(4,1-phenylene))bis(azanediyl))bis(carbonyl))bis(pyrrolidine-2,1-diyl))bis(4-methyl-1-oxopentane-1,2-diyl))dicarbamate]",> 10
5,"CCCCOC(=O)N[C@@H](CC(C)C)C(=O)N1CCC[C@H]1C(=O)Nc1ccc(C#CC#Cc2ccc(NC(=O)[C@@H]3CCCN3C(=O)[C@H](CC(C)C)NC(=O)OCCCC)cc2)cc1 [1g, Dibutyl((2S,2′S)-((2S,2′S)-(((buta-1,3-diyne-1,4-diylbis(4,1-phenylene))bis(azanediyl))bis(carbonyl))bis(pyrrolidine-2,1-diyl))bis(4-methyl-1-oxopentane-1,2-diyl))dicarbamate]",> 10
6,"CCOC(=O)N[C@H](C(=O)N1CCC[C@H]1C(=O)Nc1ccc(C#CC#Cc2ccc(NC(=O)[C@@H]3CCCN3C(=O)[C@@H](NC(=O)OCC)C(C)CC)cc2)cc1)C(C)CC (stereo partly drawn) [1h, Diethyl((2S,2′S)-((2S,2′S)-(((buta-1,3-diyne-1,4-diylbis(4,1-phenylene))bis(azanediyl))bis(carbonyl))bis(pyrrolidine-2,1-diyl))bis(3-methyl-1-oxopentane-1,2-diyl))dicarbamate]",> 10
7,"CCCCOC(=O)N[C@H](C(=O)N1CCC[C@H]1C(=O)Nc1ccc(C#CC#Cc2ccc(NC(=O)[C@@H]3CCCN3C(=O)[C@@H](NC(=O)OCCCC)C(C)CC)cc2)cc1)C(C)CC (stereo partly drawn) [1i, Dibutyl((2S,2′S)-((2S,2′S)-(((buta-1,3-diyne-1,4-diylbis(4,1-phenylene))bis(azanediyl))bis(carbonyl))bis(pyrrolidine-2,1-diyl))bis(3-methyl-1-oxopentane-1,2-diyl))dicarbamate]",> 10
8,"CCOC(=O)N[C@H](C(=O)N1CCC[C@@H]1C(=O)Nc1ccc(C#CC#Cc2ccc(NC(=O)[C@H]3CCCN3C(=O)[C@@H](NC(=O)OCC)C(C)C)cc2)cc1)C(C)C [1j, Diethyl((2S,2′S)-((2R,2′R)-(((buta-1,3-diyne-1,4-diylbis(4,1-phenylene))bis(azanediyl))bis(carbonyl))bis(pyrrolidine-2,1-diyl))bis(3-methyl-1-oxobutane-1,2-diyl))dicarbamate]",> 10
9,"CCOC(=O)N[C@@H](C(=O)N1CCC[C@@H]1C(=O)Nc1ccc(C#CC#Cc2ccc(NC(=O)[C@H]3CCCN3C(=O)[C@H](NC(=O)OCC)C(C)C)cc2)cc1)C(C)C [1k, Diethyl((2R,2′R)-((2R,2′R)-(((buta-1,3-diyne-1,4-diylbis(4,1-phenylene))bis(azanediyl))bis(carbonyl))bis(pyrrolidine-2,1-diyl))bis(3-methyl-1-oxobutane-1,2-diyl))dicarbamate]",> 10
10,"CCOC(=O)N[C@@H](CC(C)C)C(=O)N1CCC[C@@H]1C(=O)Nc1ccc(C#CC#Cc2ccc(NC(=O)[C@H]3CCCN3C(=O)[C@H](CC(C)C)NC(=O)OCC)cc2)cc1 [1l, Diethyl((2S,2′S)-((2R,2′R)-(((buta-1,3-diyne-1,4-diylbis(4,1-phenylene))bis(azanediyl))bis(carbonyl))bis(pyrrolidine-2,1-diyl))bis(4-methyl-1-oxopentane-1,2-diyl))dicarbamate]",> 10
11,"CCOC(=O)N[C@H](CC(C)C)C(=O)N1CCC[C@@H]1C(=O)Nc1ccc(C#CC#Cc2ccc(NC(=O)[C@H]3CCCN3C(=O)[C@@H](CC(C)C)NC(=O)OCC)cc2)cc1 [1m, Diethyl((2R,2′R)-((2R,2′R)-(((buta-1,3-diyne-1,4-diylbis(4,1-phenylene))bis(azanediyl))bis(carbonyl))bis(pyrrolidine-2,1-diyl))bis(4-methyl-1-oxopentane-1,2-diyl))dicarbamate]",> 10
12,"CCOC(=O)N[C@@H](C(=O)N1CCC[C@H]1C(=O)Nc1ccc(C#CC#Cc2ccc(NC(=O)[C@@H]3CCCN3C(=O)[C@H](NC(=O)OCC)C(C)C)cc2)cc1)C(C)C [1n, Diethyl((2R,2′R)-((2S,2′S)-(((buta-1,3-diyne-1,4-diylbis(4,1-phenylene))bis(azanediyl))bis(carbonyl))bis(pyrrolidine-2,1-diyl))bis(3-methyl-1-oxobutane-1,2-diyl))dicarbamate]",70.6
13,"CC(C)C[C@H](NC(=O)OCc1ccccc1)C(=O)N1CCC[C@H]1C(=O)Nc1ccc(C#CC#Cc2ccc(NC(=O)[C@@H]3CCCN3C(=O)[C@H](CC(C)C)NC(=O)OCc3ccccc3)cc2)cc1 [1o, Dibenzyl((2S,2′S)-((2S,2′S)-(((buta-1,3-diyne-1,4-diylbis(4,1-phenylene))bis(azanediyl))bis(carbonyl))bis(pyrrolidine-2,1-diyl))bis(4-methyl-1-oxopentane-1,2-diyl))dicarbamate]",> 10
14,"CCC(C)[C@H](NC(=O)OCc1ccccc1)C(=O)N1CCC[C@H]1C(=O)Nc1ccc(C#CC#Cc2ccc(NC(=O)[C@@H]3CCCN3C(=O)[C@@H](NC(=O)OCc3ccccc3)C(C)CC)cc2)cc1 (stereo partly drawn) [1p, Dibenzyl((2S,2′S)-((2S,2′S)-(((buta-1,3-diyne-1,4-diylbis(4,1-phenylene))bis(azanediyl))bis(carbonyl))bis(pyrrolidine-2,1-diyl))bis(3-methyl-1-oxopentane-1,2-diyl))dicarbamate]",> 10
15,"CCOC(=O)N[C@H](C(=O)N1CCC[C@H]1C(=O)Nc1cccc(C#CC#Cc2cccc(NC(=O)[C@@H]3CCCN3C(=O)[C@@H](NC(=O)OCC)C(C)C)c2)c1)C(C)C [2b, Diethyl((2S,2′S)-((2S,2′S)-(((buta-1,3-diyne-1,4-diylbis(3,1-phenylene))bis(azanediyl))bis(carbonyl))bis(pyrrolidine-2,1-diyl))bis(3-methyl-1-oxobutane-1,2-diyl))dicarbamate]",> 200
16,"CCCCOC(=O)N[C@H](C(=O)N1CCC[C@H]1C(=O)Nc1cccc(C#CC#Cc2cccc(NC(=O)[C@@H]3CCCN3C(=O)[C@@H](NC(=O)OCCCC)C(C)C)c2)c1)C(C)C [2c, Dibutyl((2S,2′S)-((2S,2′S)-(((buta-1,3-diyne-1,4-diylbis(3,1-phenylene))bis(azanediyl))bis(carbonyl))bis(pyrrolidine-2,1-diyl))bis(3-methyl-1-oxobutane-1,2-diyl))dicarbamate]",> 10
17,"CC(C)COC(=O)N[C@H](C(=O)N1CCC[C@H]1C(=O)Nc1cccc(C#CC#Cc2cccc(NC(=O)[C@@H]3CCCN3C(=O)[C@@H](NC(=O)OCC(C)C)C(C)C)c2)c1)C(C)C [2d, Diisobutyl((2S,2′S)-((2S,2′S)-(((buta-1,3-diyne-1,4-diylbis(3,1-phenylene))bis(azanediyl))bis(carbonyl))bis(pyrrolidine-2,1-diyl))bis(3-methyl-1-oxobutane-1,2-diyl))dicarbamate]",> 20
18,"CCCCOC(=O)N[C@@H](CC(C)C)C(=O)N1CCC[C@H]1C(=O)Nc1cccc(C#CC#Cc2cccc(NC(=O)[C@@H]3CCCN3C(=O)[C@H](CC(C)C)NC(=O)OCCCC)c2)c1 [2g, Dibutyl((2S,2′S)-((2S,2′S)-(((buta-1,3-diyne-1,4-diylbis(3,1-phenylene))bis(azanediyl))bis(carbonyl))bis(pyrrolidine-2,1-diyl))bis(4-methyl-1-oxopentane-1,2-diyl))dicarbamate]",> 10
19,"CCOC(=O)N[C@H](C(=O)N1CCC[C@H]1C(=O)Nc1cccc(C#CC#Cc2cccc(NC(=O)[C@@H]3CCCN3C(=O)[C@@H](NC(=O)OCC)[C@@H](C)CC)c2)c1)[C@H](C)CC [2h, Ethyl((2S,3S)-1-((S)-2-((3-((3-((S)-1-((ethoxycarbonyl)-L-alloisoleucyl)pyrrolidine-2-carboxamido)phenyl)buta-1,3-diyn-1-yl)phenyl)carbamoyl)pyrrolidin-1-yl)-3-methyl-1-oxopentan-2-yl)carbamate]",> 200
20,"CCCCOC(=O)N[C@H](C(=O)N1CCC[C@H]1C(=O)Nc1cccc(C#CC#Cc2cccc(NC(=O)[C@@H]3CCCN3C(=O)[C@@H](NC(=O)OCCCC)[C@@H](C)CC)c2)c1)[C@H](C)CC [2i, Butyl((2S,3S)-1-((S)-2-((3-((3-((S)-1-((butoxycarbonyl)-L-alloisoleucyl)pyrrolidine-2-carboxamido)phenyl)buta-1,3-diyn-1-yl)phenyl)carbamoyl)pyrrolidin-1-yl)-3-methyl-1-oxopentan-2-yl)carbamate]",> 10
